Laboratory results published in ChEMBL document CHEMBL4316619 (Bioorg Med Chem Lett, 2019).
Active and inactive are the calls of the source. The calls are words filed in the database; no cut-off is given here.

Key:
MDCK = assay: Cytotoxicity against MDCK cells assessed as reduction in cell viability measured after 48 hrs by CellTiter Glo assay; assay type: cell-based, Canis lupus familiaris; conditions: dog
Procedure, shortened: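 MDCK cells were incubated with compound under the conditions of the 48 h replication assay. Cytotoxicity was read with the CellTiter-Glo ATP viability assay. Follow-up viability testing used 5, 10, 50 and 100 μM.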

Influenza A virus [1] = assay: Antiviral activity against Influenza A virus A/PR/8/34 (H1N1) infected in MDCK cells assessed as fold reduction in virus titer at 10 uM measured after 48 hrs by hemagglutination assay relative to control; assay type: functional, A/Puerto Rico/8/1934(H1N1)
Procedure, shortened: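 MDCK cells were infected with A/PR/8/34 (H1N1) at MOI 0.1 and incubated with compound for 48 h. Supernatant virus was then quantified by hemagglutination assay and standard TCID50 analysis. The single-concentration screen used 10 μM and reports fold reduction in titer. Dose-response runs used triplicate cultures, with percent titer decrease back-calculated from TCID50.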

[2] = Cytotoxicity against MDCK cells assessed as reduction in cell viability measured on day 5 by Celltiter-Glo luminescence assay; assay type: cell-based, Canis lupus familiaris; conditions: dog, MDCK cells
Procedure, shortened: (§1)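 MDCK cells were infected with seasonal influenza A strains through NIAID resources and scored for protection from virus-induced cell death. Compounds were tested at four concentrations (0.8, 4, 20, 100 μM). EC50/EC90 (reduction of viral cell death) and CC50 (reduction of cell viability) were derived in μM, and SI50 = CC50/EC50.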

Influenza A virus H3N2 = assay: Antiviral activity against Influenza A virus (A/Brisbane/10/2007(H3N2)) infected in MDCK cells assessed as reduction in virus-induced cytopathic effect measured on day 5 by Celltiter-Glo luminescence assay; assay type: functional, organism-based; conditions: 120 h; procedure, shortened: as §1
Influenza A virus [3] = assay: Antiviral activity against Influenza A virus (A/California/7/2009(H1N1)) infected in MDCK cells assessed as reduction in virus-induced cytopathic effect measured on day 5 by Celltiter-Glo luminescence assay; assay type: functional, organism-based; conditions: 120 h; procedure, shortened: as §1
Influenza B virus = assay: Antiviral activity against Influenza B virus (B/Brisbane/60/2008) infected in MDCK cells assessed as reduction in virus-induced cytopathic effect measured on day 5 by Celltiter-Glo luminescence assay; assay type: functional, organism-based
[4] = Stability of the compound in mouse liver microsomes assessed as parent compound remaining measured after 15 mins; assay type: ADME, Microsome; conditions: read-out: Stability
Procedure, shortened: (§2)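 Mouse liver microsomes; percent parent compound remaining measured at 0, 15 and 30 min.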

[5] = target: Luciferin 4-monooxygenase (Photinus pyralis) (UniProt P08659); assay: Effect on firefly luciferase activity expressed in 293 cells at 50 uM by luminescence assay; assay type: cell-based
Chain of Luciferin 4-monooxygenase (Photinus pyralis) (P08659 whole entry): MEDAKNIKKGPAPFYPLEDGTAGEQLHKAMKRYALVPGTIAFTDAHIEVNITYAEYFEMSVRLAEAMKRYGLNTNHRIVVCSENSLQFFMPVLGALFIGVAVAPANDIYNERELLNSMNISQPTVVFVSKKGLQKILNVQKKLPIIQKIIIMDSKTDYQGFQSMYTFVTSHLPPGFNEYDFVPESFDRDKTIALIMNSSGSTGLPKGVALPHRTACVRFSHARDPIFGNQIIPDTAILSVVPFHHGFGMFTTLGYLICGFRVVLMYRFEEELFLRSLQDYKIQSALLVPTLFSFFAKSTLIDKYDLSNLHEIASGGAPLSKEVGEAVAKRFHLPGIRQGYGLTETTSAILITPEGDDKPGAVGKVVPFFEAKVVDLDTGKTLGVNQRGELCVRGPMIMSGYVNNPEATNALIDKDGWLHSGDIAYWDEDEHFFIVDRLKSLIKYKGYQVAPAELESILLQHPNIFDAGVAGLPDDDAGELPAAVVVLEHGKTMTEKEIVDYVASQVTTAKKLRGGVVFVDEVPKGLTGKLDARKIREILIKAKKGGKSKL

[6] = Stability of the compound in mouse liver microsomes assessed as parent compound remaining measured after 30 mins; assay type: ADME, Microsome; conditions: read-out: Stability; procedure, shortened: as §2
[7] = target: Non-structural protein 1 (Influenza A virus (strain A/Puerto Rico/8/1934 H1N1)) (UniProt P03496); assay: Inhibition of Influenza A virus A/PR/8/34 (H1N1) NS1 expressed in 293 cells assessed as increase in poly(I:C)-induced IFN-beta reporter activity treated 16 hrs […] measured after 24 hrs by luciferase reporter gene assay; assay type: cell-based; conditions: Influenza A virus (A/Puerto Rico/8/1934(H1N1))
Chain of Non-structural protein 1 (Influenza A virus (strain A/Puerto Rico/8/1934 H1N1)) (P03496 whole entry): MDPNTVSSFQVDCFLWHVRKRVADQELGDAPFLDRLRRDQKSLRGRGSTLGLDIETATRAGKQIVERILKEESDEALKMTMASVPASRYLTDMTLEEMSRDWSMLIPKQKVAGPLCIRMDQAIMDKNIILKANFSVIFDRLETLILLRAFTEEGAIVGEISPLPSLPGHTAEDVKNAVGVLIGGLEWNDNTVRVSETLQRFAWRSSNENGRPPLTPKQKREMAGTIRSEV
Procedure, shortened: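 293 cells co-transfected with a human IFN-β promoter-driven firefly luciferase reporter and NS1 expression constructs. At 16 h post-transfection, poly(I:C) 50 μg/mL plus compound (20 μM) or 1% DMSO added for a further 24 h; luciferase read by luminometer. Untransfected cells serve as baseline.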

Saccharomyces cerevisiae = assay: Effect on growth of Yeast 9526-6-2 harboring pYES at 50 uM measured up to 60 hrs; assay type: organism-based; conditions: in vivo
Procedure, shortened: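 Control yeast carrying empty pYES and NS1-expressing NS1-pYES strain grown with DMSO or compound at 50 μM. Growth measured as OD600 at 22, 42 and 60 h.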

[8] = target: Non-structural protein 1 (Influenza A virus (strain A/Puerto Rico/8/1934 H1N1)) (UniProt P03496); assay: Inhibition of NS1 in Influenza A virus A/PR/8/34 (H1N1) infected in MDCK cells assessed as restoration of protein-induced reduction in IFN-beta mRNA expression at 20 uM measured after 6 hrs by RT-PCR analysis; assay type: cell-based; conditions: Influenza A virus (A/Puerto Rico/8/1934(H1N1))
Procedure, shortened: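 MDCK cells infected with A/PR/8/34 at MOI 2 and incubated 6 h with compound at 20 μM. Cells harvested; IFN-β and β-actin mRNA detected by RT-PCR. Poly(I:C) lane serves as positive control for IFN-β induction.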

[9] = Aqueous kinetic solubility of the compound; assay type: physicochemical; conditions: buffer
[10] = Stability of the compound in mouse liver microsomes assessed as parent compound remaining measured immediately; assay type: ADME, Microsome; conditions: read-out: Stability; procedure, shortened: as §2
Influenza A virus [11] = assay: Effect on NS1 protein expression in Influenza A virus A/PR/8/34 (H1N1) infected in MDCK cells at 20 uM by Western blot analysis; assay type: functional, organism-based; conditions: A/Puerto Rico/8/1934(H1N1)
Procedure, shortened: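 MDCK cells, uninfected or infected with A/PR/8/34, treated with DMSO or compound at 20 μM. NS1 protein detected by Western blot, with α-tubulin as loading control.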

| SMILES | Activity (MDCK) | fold change (FC) (Influenza A virus [1]) | other results |
| --- | --- | --- | --- |
| COc1cccc(-n2nc(C)c3c(-c4ccc(O)c(OC)c4)ccnc32)c1 | Non-Toxic | 0 | – |
| COc1cc(-c2c(C#N)c(N)nc3c2c(C)nn3-c2ccccc2)ccc1O | Non-Toxic | 32 | – |
| COc1cc(-c2c(C#N)c(N)nc3c2c(C)nn3-c2ccc(F)cc2)cc(OC)c1OC | Non-Toxic | 0 | CC50 at 5 day [2]: 0.87 to 6 µM; EC50 (Influenza A virus H3N2): > 50 µM; EC90 (Influenza A virus H3N2): > 50 µM; EC50 (Influenza A virus [3]): 18.3 µM; EC90 (Influenza A virus [3]): 42.4 µM; Activity (Influenza B virus): inactive |
| COc1ccc(-c2c(C#N)c(O)nc3c2c(C)nn3-c2ccc(F)cc2)cc1OC | Non-Toxic | 0 | – |
| COc1cc(-c2c3c(C)nn(-c4ccccc4)c3nc3[nH]c(=O)[nH]c(=O)c23)ccc1O | Non-Toxic | 2 | – |
| Cc1ccc(-n2nc(C)c3c(-c4ccc(O)c(O)c4)c(C#N)c(N)nc32)cc1C | Non-Toxic | 256 | remaining at 0.25 h [4]: 78%; Activity [5]: inactive; remaining at 0.5 h [6]: 64%; inhibition [7]: Active; Activity (Saccharomyces cerevisiae): Non-Toxic; inhibition [8]: Active; CC50 at 5 day [2]: 24.5 to 39.3 µM; EC50 (Influenza A virus H3N2): > 50 µM; EC90 (Influenza A virus H3N2): > 50 µM; EC50 (Influenza A virus [3]): 1.2 µM; EC90 (Influenza A virus [3]): 3.4 µM; Kinetic_solubility [9]: 11.6 µM; remaining at 0 min [10]: 100%; Activity (Influenza B virus): inactive; Activity (Influenza A virus [11]): inactive |
| COc1ccc(-c2c(C#N)c(O)nc3c2c(C)nn3-c2ccccc2)cc1OC | Non-Toxic | 2 | – |
| COc1cc(-c2c(C#N)c(O)nc3c2c(C)nn3-c2ccccc2)cc(OC)c1OC | Non-Toxic | 16 | – |
| Cc1nn(-c2ccccc2)c2nc(N)c(C#N)c(-c3ccc(O)c(O)c3)c12 | Non-Toxic | 32 | – |
| COc1cc(-c2c3c(C)nn(-c4ccccc4)c3nc3[nH]c(=O)[nH]c(=O)c23)cc(OC)c1O | Non-Toxic | 4 | – |
| NC(=O)c1ncn([C@@H]2O[C@H](CO)[C@@H](O)[C@H]2O)n1 [RIBAVIRIN] | – | – | EC50 (Influenza A virus H3N2): 28.8 µM; EC90 (Influenza A virus H3N2): 34.9 µM; EC50 (Influenza A virus [3]): 2.2 µM; EC90 (Influenza A virus [3]): 3.5 µM |
| COc1cc(-c2ccnc3c2c(C)nn3-c2ccc(F)cc2)ccc1O | Non-Toxic | 2 | – |
| COc1ccc(-c2c3c(C)nn(-c4ccccc4)c3nc3[nH]c(=O)[nH]c(=O)c23)cc1OC | Non-Toxic | 4 | – |
| O=C(NCCCc1ccccc1)c1ccccc1O | – | – | inhibition [8]: Active |
| COc1ccc(-n2nc(C)c3c(-c4ccc(O)c(OC)c4)ccnc32)cc1 | Non-Toxic | 32 | – |
| COc1ccc(-c2c(C#N)c(N)nc3c2c(C)nn3-c2ccc(Cl)cc2)cc1OC | Non-Toxic | 0 | – |
| COc1cc(-c2c(C#N)c(O)nc3c2c(C)nn3-c2ccccc2)ccc1O | Non-Toxic | 16 | – |
| COc1ccc(-c2c(C#N)c(N)nc3c2c(C)nn3-c2ccc(C)cc2)cc1OC | Non-Toxic | 0 | – |
| COc1cc(-c2c(C#N)c(N)nc3c2c(C)nn3-c2ccc(C)cc2)cc(OC)c1OC | Non-Toxic | 32 | – |

| SMILES | Activity (MDCK) | fold change (FC) (Influenza A virus [1]) | other results |
| --- | --- | --- | --- |
| COc1ccc(-c2c(C#N)c(N)nc3c2c(C)nn3-c2ccc(F)cc2)cc1OC | Non-Toxic | 2 | – |
| CCOC(=O)c1cnc2c(c(C)nn2-c2ccc(F)cc2)c1-c1ccc(O)c(OC)c1 | Non-Toxic | 16 | – |
| COc1cc(-c2c(C#N)c(N)nc3c2c(C)nn3-c2ccccc2)cc(OC)c1OC | Non-Toxic | 16 | – |
| COc1cc(-c2c(C#N)c(N)nc3c2c(C)nn3-c2ccc(C)c(C)c2)ccc1O | Non-Toxic | 4 | – |
| COc1ccc(-c2c3c(C)nn(-c4ccccc4)c3nc3[nH]c(=O)[nH]c(=O)c23)cc1O | Non-Toxic | 2 | – |
| COc1cccc(-c2ccnc3c2c(C)nn3-c2ccc(F)cc2)c1 | Toxic | 4 | – |
| COc1cc(-c2c(C#N)c(N)nc3c2c(C)nn3-c2ccc(Cl)cc2)ccc1O | Non-Toxic | 32 | – |
| Cc1nn(-c2ccccc2)c2nc3[nH]c(=O)[nH]c(=O)c3c(-c3ccc4c(c3)OCO4)c12 | Non-Toxic | 4 | – |
| Cc1ccc(-n2nc(C)c3c(-c4ccc(O)c(O)c4)c(C#N)c(N)nc32)cc1 | Non-Toxic | 64 | – |
| COc1cc(-c2c(C#N)c(N)nc3c2c(C)nn3-c2ccc(Cl)cc2)cc(OC)c1OC | Non-Toxic | 0 | – |
| COc1cc(-c2ccnc3c2c(C)nn3-c2ccccc2)ccc1O | Non-Toxic | 2 | – |
| COc1cc(-c2c(C(=O)O)cnc3c2c(C)nn3-c2ccc(F)cc2)ccc1O | Non-Toxic | 4 | – |
| COc1cc(-c2c(C#N)c(N)nc3c2c(C)nn3-c2ccc(C)cc2)ccc1O | Non-Toxic | 4 | – |
| Cc1nn(-c2ccc(F)cc2)c2nc(N)c(C#N)c(-c3ccc(O)c(O)c3)c12 | Non-Toxic | 16 | – |
| COc1cc(-c2ccnc3c2c(C)nn3-c2cccc(F)c2)ccc1O | Non-Toxic | 0 | – |
| COc1ccc(-c2c(C#N)c(N)nc3c2c(C)nn3-c2ccccc2)cc1OC | Non-Toxic | 2 | – |
| COc1cc(-c2c(C#N)c(N)nc3c2c(C)nn3-c2ccc(C)c(C)c2)cc(OC)c1OC | Non-Toxic | 0 | – |
| COc1ccc(-c2ccnc3c2c(C)nn3-c2ccc(F)cc2)cc1OC | Non-Toxic | 2 | – |
